# Reference: ChEMBL document CHEMBL4376872, “Scaffold Hopping of Natural Product Evodiamine: Discovery of a Novel Antitumor Scaffold with Excellent Potency against Colon Cancer” (J Med Chem, 2020)
# The source made the active and inactive calls. The calls are words filed in the database; no cut-off is given here.
# Assays:
# HCT-116 [1] = experiment: Cell cycle arrest in human HCT116 cells assessed as accumulation in G2 phase at 36 nM incubated for 24 hrs by propidium iodide staining based flow cytometry (reference value: 12.52 %); assay type: functional
# A549 = experiment: Antiproliferative activity against human A549 cells assessed as reduction in cell viability incubated for 72 hrs by CCK8 assay; assay type: functional, cell-based; settings: A549, 72 h
# [2] = target: Lysine-specific demethylase 4A (Homo sapiens) (UniProt O75164); experiment: Inhibition of JMJD2A (unknown origin) using biotinylated histone H3 peptide as substrate at 5 uM incubated for 60 mins by AlphaScreen assay relative to control
# Chain of Lysine-specific demethylase 4A (Homo sapiens) (O75164 whole entry): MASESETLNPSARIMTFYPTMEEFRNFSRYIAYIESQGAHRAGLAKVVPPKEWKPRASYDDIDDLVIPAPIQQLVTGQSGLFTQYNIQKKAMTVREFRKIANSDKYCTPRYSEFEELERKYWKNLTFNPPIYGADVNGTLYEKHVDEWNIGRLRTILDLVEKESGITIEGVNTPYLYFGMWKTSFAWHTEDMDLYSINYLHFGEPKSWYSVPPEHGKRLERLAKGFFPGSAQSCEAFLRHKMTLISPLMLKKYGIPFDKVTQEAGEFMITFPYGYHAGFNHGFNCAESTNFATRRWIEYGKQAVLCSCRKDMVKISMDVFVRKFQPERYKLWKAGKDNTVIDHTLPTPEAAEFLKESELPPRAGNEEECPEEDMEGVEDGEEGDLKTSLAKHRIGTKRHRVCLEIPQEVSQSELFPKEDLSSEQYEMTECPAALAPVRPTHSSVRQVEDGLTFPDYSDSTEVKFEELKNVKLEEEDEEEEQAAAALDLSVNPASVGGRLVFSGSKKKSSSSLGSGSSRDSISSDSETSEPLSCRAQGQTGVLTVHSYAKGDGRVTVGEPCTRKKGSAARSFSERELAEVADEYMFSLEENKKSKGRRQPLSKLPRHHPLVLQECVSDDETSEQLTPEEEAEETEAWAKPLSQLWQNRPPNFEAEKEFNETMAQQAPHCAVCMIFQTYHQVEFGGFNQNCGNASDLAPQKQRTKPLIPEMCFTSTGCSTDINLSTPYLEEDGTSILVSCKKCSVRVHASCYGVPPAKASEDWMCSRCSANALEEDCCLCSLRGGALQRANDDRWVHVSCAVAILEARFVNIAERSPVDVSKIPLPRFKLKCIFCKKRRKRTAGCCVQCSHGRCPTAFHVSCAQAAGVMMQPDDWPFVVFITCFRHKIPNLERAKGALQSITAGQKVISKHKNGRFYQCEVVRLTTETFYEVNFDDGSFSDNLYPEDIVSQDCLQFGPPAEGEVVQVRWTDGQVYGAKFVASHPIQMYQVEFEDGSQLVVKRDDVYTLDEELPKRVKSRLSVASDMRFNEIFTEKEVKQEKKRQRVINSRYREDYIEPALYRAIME
# MDA-MB-435 = experiment: Antiproliferative activity against human MDA-MB-435 cells assessed as reduction in cell viability incubated for 72 hrs by CCK8 assay; assay type: functional, cell-based; settings: MDA-MB-435, 72 h
# HCT-116 [3] = experiment: Cell cycle arrest in human HCT116 cells assessed as accumulation in G1 phase at 36 nM incubated for 24 hrs by propidium iodide staining based flow cytometry (reference value: 45.18 %); assay type: functional
# BEL-7404 tumor cell line = experiment: Antiproliferative activity against human Bel7404 cells assessed as reduction in cell viability incubated for 72 hrs by CCK8 assay; assay type: functional, cell-based; settings: BEL-7404, 72 h
# [4] = target: Poly [ADP-ribose] polymerase tankyrase-1 (Homo sapiens) (UniProt O95271); experiment: Inhibition of TNKS1 (unknown origin) using biotin-NAD+, NAD+ and sIDNA as substrate at 5 uM incubated for 1 hr by ELISA relative to control
# Chain of Poly [ADP-ribose] polymerase tankyrase-1 (Homo sapiens) (O95271 whole entry): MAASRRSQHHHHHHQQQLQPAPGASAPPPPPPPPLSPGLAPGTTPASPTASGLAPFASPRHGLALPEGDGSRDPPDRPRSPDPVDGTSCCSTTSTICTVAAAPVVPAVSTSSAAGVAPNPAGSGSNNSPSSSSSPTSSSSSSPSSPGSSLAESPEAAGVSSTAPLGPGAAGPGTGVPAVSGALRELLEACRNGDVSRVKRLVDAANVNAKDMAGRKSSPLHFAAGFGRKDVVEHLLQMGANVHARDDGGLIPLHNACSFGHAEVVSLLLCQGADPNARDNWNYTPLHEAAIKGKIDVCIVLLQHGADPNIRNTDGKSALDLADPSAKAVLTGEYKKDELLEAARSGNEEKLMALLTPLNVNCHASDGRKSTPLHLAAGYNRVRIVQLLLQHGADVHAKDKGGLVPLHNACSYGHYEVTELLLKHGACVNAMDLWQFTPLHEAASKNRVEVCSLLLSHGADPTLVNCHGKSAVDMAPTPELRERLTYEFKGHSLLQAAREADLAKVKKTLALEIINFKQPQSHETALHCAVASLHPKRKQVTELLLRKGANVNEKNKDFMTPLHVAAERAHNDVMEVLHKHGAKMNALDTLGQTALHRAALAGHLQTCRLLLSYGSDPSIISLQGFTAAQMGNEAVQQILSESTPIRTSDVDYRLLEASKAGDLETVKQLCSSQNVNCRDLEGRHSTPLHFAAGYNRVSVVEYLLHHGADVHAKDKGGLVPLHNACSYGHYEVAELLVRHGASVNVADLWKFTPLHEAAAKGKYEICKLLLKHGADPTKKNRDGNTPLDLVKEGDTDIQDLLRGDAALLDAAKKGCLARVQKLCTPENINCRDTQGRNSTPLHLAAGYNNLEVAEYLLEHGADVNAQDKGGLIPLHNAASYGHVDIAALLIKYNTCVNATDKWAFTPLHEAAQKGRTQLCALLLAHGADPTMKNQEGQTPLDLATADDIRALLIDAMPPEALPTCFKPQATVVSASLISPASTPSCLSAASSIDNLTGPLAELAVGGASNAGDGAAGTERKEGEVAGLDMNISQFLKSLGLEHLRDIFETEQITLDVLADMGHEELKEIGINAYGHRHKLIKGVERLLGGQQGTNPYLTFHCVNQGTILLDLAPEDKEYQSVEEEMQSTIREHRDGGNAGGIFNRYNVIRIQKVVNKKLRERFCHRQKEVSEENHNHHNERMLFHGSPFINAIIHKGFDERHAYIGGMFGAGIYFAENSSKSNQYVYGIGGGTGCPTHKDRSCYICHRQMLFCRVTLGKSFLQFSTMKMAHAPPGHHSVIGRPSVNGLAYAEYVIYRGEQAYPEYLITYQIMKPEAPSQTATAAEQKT
# [5] = target: Epidermal growth factor receptor (Homo sapiens) (UniProt P00533); experiment: Inhibition of EGFR (unknown origin) using poly (Glu, Tyr) as substrate at 5 uM incubated for 40 mins in presence of 10 uM ATP by kiase-Glo luminescence assay relative to control
# Chain of Epidermal growth factor receptor (Homo sapiens) (P00533 whole entry): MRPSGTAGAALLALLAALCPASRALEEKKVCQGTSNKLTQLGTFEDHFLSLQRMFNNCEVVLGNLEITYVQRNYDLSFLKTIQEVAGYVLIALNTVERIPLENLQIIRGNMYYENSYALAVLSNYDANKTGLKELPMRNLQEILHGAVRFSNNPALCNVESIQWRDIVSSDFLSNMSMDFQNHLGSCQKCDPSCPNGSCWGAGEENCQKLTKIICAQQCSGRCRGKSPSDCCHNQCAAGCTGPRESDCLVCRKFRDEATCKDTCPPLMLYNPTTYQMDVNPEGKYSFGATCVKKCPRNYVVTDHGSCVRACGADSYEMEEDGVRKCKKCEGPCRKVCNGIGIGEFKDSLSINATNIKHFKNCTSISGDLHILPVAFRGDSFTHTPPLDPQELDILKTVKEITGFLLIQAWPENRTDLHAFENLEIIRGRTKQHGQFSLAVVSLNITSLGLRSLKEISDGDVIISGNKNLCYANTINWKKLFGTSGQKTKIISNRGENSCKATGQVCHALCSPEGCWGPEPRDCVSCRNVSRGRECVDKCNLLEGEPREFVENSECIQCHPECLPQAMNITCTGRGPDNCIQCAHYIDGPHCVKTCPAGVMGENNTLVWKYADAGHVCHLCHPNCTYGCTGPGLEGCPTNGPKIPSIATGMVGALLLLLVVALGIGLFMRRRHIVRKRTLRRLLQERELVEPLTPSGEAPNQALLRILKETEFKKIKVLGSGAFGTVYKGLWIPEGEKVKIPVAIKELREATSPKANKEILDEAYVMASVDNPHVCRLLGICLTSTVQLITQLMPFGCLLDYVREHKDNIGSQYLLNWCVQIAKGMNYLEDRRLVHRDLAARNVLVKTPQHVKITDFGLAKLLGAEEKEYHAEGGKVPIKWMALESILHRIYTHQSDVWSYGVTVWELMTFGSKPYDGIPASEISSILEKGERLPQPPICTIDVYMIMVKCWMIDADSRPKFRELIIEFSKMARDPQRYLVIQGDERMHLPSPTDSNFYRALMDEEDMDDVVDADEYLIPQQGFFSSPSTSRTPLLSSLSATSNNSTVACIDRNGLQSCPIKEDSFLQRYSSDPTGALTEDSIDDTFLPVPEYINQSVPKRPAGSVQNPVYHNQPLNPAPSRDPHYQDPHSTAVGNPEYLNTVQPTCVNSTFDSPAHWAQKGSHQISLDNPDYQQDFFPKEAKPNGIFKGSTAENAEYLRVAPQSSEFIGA
# [6] = target: Protein mono-ADP-ribosyltransferase PARP12 (Homo sapiens) (UniProt Q9H0J9); experiment: Inhibition of PARP12 (unknown origin) using biotin-NAD+, NAD+ and sIDNA as substrate at 5 uM incubated for 1 hr by ELISA relative to control
# HCT-116 [7] = experiment: Cell cycle arrest in human HCT116 cells assessed as accumulation in S phase at 4 nM incubated for 24 hrs by propidium iodide staining based flow cytometry (reference value: 42.31 %); assay type: functional
# [8] = target: T1, DNA topoisomerase 1 (Escherichia coli (strain K12)) (UniProt P06612); experiment: Poison activity at Escherichia coli Top1 assessed as increase in […] band intensity at 12.5 to 100 uM using supercoiled pUC19 plasmid DNA as substrate incubated for 30 mins by agarose gel electrophoresis analysis
# T1 sequence (whole entry): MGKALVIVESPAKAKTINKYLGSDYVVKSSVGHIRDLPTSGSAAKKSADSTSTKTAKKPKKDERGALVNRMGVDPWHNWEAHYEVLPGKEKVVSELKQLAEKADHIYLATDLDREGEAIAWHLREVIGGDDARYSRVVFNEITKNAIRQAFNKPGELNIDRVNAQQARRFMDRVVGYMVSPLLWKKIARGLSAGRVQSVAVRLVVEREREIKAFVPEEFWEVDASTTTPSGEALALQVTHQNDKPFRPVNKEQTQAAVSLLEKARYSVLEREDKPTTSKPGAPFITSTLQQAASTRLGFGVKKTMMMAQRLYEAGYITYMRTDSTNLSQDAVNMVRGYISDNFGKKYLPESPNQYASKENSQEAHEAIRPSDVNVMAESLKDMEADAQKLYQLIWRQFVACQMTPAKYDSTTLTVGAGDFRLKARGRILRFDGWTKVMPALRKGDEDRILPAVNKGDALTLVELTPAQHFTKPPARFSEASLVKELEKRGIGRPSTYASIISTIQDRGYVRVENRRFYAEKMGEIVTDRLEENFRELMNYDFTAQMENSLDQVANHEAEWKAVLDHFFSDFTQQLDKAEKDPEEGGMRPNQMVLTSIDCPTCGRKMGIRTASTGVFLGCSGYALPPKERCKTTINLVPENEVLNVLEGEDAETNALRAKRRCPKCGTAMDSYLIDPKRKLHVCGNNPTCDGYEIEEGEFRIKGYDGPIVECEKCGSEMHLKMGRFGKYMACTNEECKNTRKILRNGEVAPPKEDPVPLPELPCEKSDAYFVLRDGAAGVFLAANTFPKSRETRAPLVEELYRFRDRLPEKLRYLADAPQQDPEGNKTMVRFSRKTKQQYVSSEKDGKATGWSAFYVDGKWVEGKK
# Method in brief: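 Supercoiled pUC19 plasmid DNA was incubated with Top1 plus compound at 100, 50, 25 and 12.5 μM. Controls were DNA alone, DNA + Top1, and DNA + Top1 + CPT (100 μM). Products were resolved as gel lanes.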
# HCT-116 [9] = experiment: Induction of apoptosis in human HCT116 cells incubated for 24 hrs by annexin V-FITC and propidium iodide staining based flow cytometry; assay type: functional, cell-based
# [10] = target: DNA topoisomerase 2-alpha (Homo sapiens) (UniProt P11388); experiment: Inhibition of human Top2alpha assessed as decrease in relaxation of supercoiled pBR322 plasmid DNA at 100 uM using supercoiled pBR322 plasmid DNA as substrate incubated for 30 mins by agarose gel electrophoresis analysis
# Chain of DNA topoisomerase 2-alpha (Homo sapiens) (P11388 whole entry): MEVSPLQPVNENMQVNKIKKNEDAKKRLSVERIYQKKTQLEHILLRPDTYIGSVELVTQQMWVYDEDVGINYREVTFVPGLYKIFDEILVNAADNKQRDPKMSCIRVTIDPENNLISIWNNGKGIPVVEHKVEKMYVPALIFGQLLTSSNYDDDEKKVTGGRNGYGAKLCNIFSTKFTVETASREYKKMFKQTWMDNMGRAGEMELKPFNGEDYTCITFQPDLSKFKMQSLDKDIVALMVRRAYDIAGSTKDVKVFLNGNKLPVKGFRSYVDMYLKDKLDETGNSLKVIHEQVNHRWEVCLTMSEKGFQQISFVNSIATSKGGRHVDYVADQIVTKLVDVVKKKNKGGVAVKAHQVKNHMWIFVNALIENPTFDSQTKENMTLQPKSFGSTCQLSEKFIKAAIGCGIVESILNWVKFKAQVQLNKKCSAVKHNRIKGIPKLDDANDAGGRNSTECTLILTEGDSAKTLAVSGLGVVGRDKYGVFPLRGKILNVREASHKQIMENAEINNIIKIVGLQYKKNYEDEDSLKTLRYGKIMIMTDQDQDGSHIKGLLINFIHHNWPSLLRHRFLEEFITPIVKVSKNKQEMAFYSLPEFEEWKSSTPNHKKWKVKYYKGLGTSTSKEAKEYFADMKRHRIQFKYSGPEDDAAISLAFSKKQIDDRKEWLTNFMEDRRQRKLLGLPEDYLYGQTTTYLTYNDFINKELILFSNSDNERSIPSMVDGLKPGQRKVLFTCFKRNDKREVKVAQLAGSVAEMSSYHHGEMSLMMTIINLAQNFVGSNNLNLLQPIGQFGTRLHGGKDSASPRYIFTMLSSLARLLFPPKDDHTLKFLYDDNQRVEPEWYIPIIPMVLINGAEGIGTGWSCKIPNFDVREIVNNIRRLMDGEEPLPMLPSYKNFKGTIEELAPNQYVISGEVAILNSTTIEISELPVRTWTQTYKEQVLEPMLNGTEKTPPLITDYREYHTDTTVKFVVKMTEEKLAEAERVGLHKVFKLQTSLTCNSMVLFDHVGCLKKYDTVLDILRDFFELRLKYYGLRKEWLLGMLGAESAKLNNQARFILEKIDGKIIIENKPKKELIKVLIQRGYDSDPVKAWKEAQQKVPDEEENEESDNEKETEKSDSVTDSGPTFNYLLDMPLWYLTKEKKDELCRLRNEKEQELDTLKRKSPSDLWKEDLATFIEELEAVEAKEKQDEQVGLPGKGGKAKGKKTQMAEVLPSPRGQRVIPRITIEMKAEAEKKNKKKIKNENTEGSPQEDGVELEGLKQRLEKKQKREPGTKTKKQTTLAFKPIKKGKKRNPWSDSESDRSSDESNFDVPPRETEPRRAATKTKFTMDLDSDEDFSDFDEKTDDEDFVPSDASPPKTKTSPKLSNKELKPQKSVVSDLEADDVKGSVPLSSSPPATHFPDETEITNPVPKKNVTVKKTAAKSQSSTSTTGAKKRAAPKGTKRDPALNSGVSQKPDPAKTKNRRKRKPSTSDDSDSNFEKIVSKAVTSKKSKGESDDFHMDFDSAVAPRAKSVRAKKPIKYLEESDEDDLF
# HCT-116 [11] = experiment: Induction of apoptosis in human HCT116 cells at 0.04 uM incubated for 24 hrs by annexin V-FITC and propidium iodide staining based flow cytometry (reference value: 0.86 %); assay type: functional
# HCT-116 [12] = experiment: Cell cycle arrest in human HCT116 cells assessed as accumulation in G2 phase at 12 nM incubated for 24 hrs by propidium iodide staining based flow cytometry (reference value: 12.52 %); assay type: functional
# [13] = target: cAMP-dependent protein kinase catalytic subunit alpha (Homo sapiens) (UniProt P17612); experiment: Inhibition of PKAC-alpha (unknown origin) using CREBtide as substrate at 5 uM incubated for 40 mins in presence of 10 uM ATP by kiase-Glo luminescence assay relative to control
structure (smiles),measurement,setting,value
COc1ccc2c(c1)cc1n2CCN2C(=O)c3cc(F)ccc3N(C)C12 (stereo unspecified),Activity,HCT-116 [1],84.13%
same,IC50,A549,159000 nM
same,inhibition,[2],< 20%
same,IC50,MDA-MB-435,1000 nM
same,Activity,HCT-116 [3],1.02%
same,IC50,BEL-7404 tumor cell line,100 nM
same,inhibition,[4],< 20%
same,inhibition,[5],< 20%
same,inhibition,[6],< 20%
same,Activity,HCT-116 [7],39.26%
same,Activity,[8],Active
same,Activity,HCT-116 [9],Dose-dependent effect
same,inhibition,[10],inactive
same,Activity,HCT-116 [11],32.52%
same,Activity,HCT-116 [12],35.49%
same,inhibition,[13],< 20%
